Results from ChEMBL document CHEMBL2062487, “Design, synthesis and evaluation of clinafloxacin triazole hybrids as a new type of antibacterial and antifungal agents” (2012).
Converted amounts (≈) assume the structure as drawn.

Tests used:
Assay type in all cases: functional
[1] = system: Escherichia coli; experiment: Antibacterial activity against Escherichia coli JM109 by two fold broth dilution method
Outline: (§1)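 MIC was determined by twofold broth dilution in microplates, following NCCLS recommendations. Clinafloxacin, chloramphenicol and fluconazole served as positive controls. Values are given in μg/mL.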

[2] = system: Pseudomonas aeruginosa; experiment: Antibacterial activity against Pseudomonas aeruginosa by two fold broth dilution method; outline: as §1
[3] = system: Staphylococcus aureus; experiment: Antibacterial activity against Staphylococcus aureus ATCC […] by two fold broth dilution method; outline: as §1
[4] = Antibacterial activity against Bacillus proteus by two fold broth dilution method; outline: as §1
[5] = system: Shigella dysenteriae; experiment: Antibacterial activity against Shigella dysenteriae by two fold broth dilution method
Outline: (§2)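 Twofold broth dilution in 96-well microtest plates following NCCLS guidance. Endpoint is the MIC (µg/mL), the lowest concentration that inhibits growth. Clinafloxacin, chloramphenicol and fluconazole served as positive controls.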

[6] = system: Candida; experiment: Antifungal activity against Candida mycoderma by two fold broth dilution method; outline: as §1
[7] = system: Candida albicans; experiment: Antifungal activity against Candida albicans ATCC 76615 by two fold broth dilution method; outline: as §1
[8] = system: Micrococcus luteus; experiment: Antibacterial activity against Micrococcus luteus ATCC 4698 by two fold broth dilution method; conditions: NCTC 2665; outline: as §1
[9] = system: Staphylococcus aureus; experiment: Antibacterial activity against methicillin-resistant Staphylococcus aureus N 315 by two fold broth dilution method; conditions: N315; outline: as §2
[10] = system: Bacillus subtilis; experiment: Antibacterial activity against Bacillus subtilis ATCC 6633 by two fold broth dilution method; outline: as §1

| SMILES | MIC [1] [µg/mL] | MIC [2] [µg/mL] | MIC [3] [µg/mL] | MIC [4] [µg/mL] | MIC [5] [µg/mL] | MIC [6] [µg/mL] | MIC [7] [µg/mL] | MIC [8] [µg/mL] | MIC [9] [µg/mL] | MIC [10] [µg/mL] |
| --- | --- | --- | --- | --- | --- | --- | --- | --- | --- | --- |
| O=C(Cn1cncn1)c1ccc(Cl)c(Cl)c1 | 32 (≈ 125 µM) | 128 (≈ 500 µM) | 256 (≈ 1000 µM) | 256 (≈ 1000 µM) | 512 (≈ 2000 µM) | 512 (≈ 2000 µM) | > 512 | 512 (≈ 2000 µM) | > 512 | 512 (≈ 2000 µM) |
| Cc1ccc(C(=O)Cn2cncn2)cc1 | 32 (≈ 159 µM) | 32 (≈ 159 µM) | > 512 | > 512 | > 512 | > 512 | > 512 | > 512 | > 512 | 256 (≈ 1270 µM) |
| O=C(Cn1cncn1)c1ccc(Cl)cc1Cl | 128 (≈ 500 µM) | 256 (≈ 1000 µM) | > 512 | 512 (≈ 2000 µM) | 512 (≈ 2000 µM) | > 512 | 512 (≈ 2000 µM) | > 512 | > 512 | 512 (≈ 2000 µM) |
| Clc1ccc(C2(Cn3cncn3)CO2)cc1Cl (racemic) | 128 (≈ 474 µM) | 128 (≈ 474 µM) | 128 (≈ 474 µM) | 32 (≈ 118 µM) | 64 (≈ 237 µM) | 16 (≈ 59.2 µM) | 64 (≈ 237 µM) | 16 (≈ 59.2 µM) | 256 (≈ 948 µM) | 16 (≈ 59.2 µM) |
| Fc1ccc(C2(Cn3cncn3)CO2)cc1 (racemic) | 128 (≈ 584 µM) | 128 (≈ 584 µM) | 256 (≈ 1170 µM) | 128 (≈ 584 µM) | 64 (≈ 292 µM) | 8 (≈ 36.5 µM) | 64 (≈ 292 µM) | 8 (≈ 36.5 µM) | 128 (≈ 584 µM) | 8 (≈ 36.5 µM) |
| O=C(N[C@H](CO)[C@H](O)c1ccc([N+](=O)[O-])cc1)C(Cl)Cl [CHLORAMPHENICOL] | 32 (≈ 99 µM) | 32 (≈ 99 µM) | 16 (≈ 49.5 µM) | 32 (≈ 99 µM) | 32 (≈ 99 µM) | > 512 | > 512 | 8 (≈ 24.8 µM) | 16 (≈ 49.5 µM) | 32 (≈ 99 µM) |
| O=C(Cn1cncn1)c1ccc(Cl)cc1 | > 512 | 512 (≈ 2310 µM) | 512 (≈ 2310 µM) | 512 (≈ 2310 µM) | 512 (≈ 2310 µM) | > 512 | 512 (≈ 2310 µM) | > 512 | 512 (≈ 2310 µM) | > 512 |
| OC(Cn1cncn1)(Cn1cncn1)c1ccc(F)cc1F [FLUCONAZOLE] | > 512 | > 512 | > 512 | > 512 | > 512 | 0.5 (≈ 1.63 µM) | 0.5 (≈ 1.63 µM) | > 512 | > 512 | > 512 |
| Cc1ccc(C(O)(CNC2CCN(c3c(F)cc4c(=O)c(C(=O)O)cn(C5CC5)c4c3Cl)C2)Cn2cncn2)cc1 (racemic) | 1 (≈ 1.72 µM) | 0.5 (≈ 0.861 µM) | 2 (≈ 3.44 µM) | 0.5 (≈ 0.861 µM) | 0.5 (≈ 0.861 µM) | 0.5 (≈ 0.861 µM) | 0.5 (≈ 0.861 µM) | 2 (≈ 3.44 µM) | 0.25 (≈ 0.43 µM) | 0.5 (≈ 0.861 µM) |
| O=C(O)c1cn(C2CC2)c2c(Cl)c(N3CCC(NCC(O)(Cn4cncn4)c4ccc(F)c(F)c4)C3)c(F)cc2c1=O (racemic) | 1 (≈ 1.66 µM) | 0.5 (≈ 0.829 µM) | 0.5 (≈ 0.829 µM) | 0.5 (≈ 0.829 µM) | 0.5 (≈ 0.829 µM) | 0.5 (≈ 0.829 µM) | 0.5 (≈ 0.829 µM) | 0.5 (≈ 0.829 µM) | 0.5 (≈ 0.829 µM) | 0.5 (≈ 0.829 µM) |
| O=C(O)c1cn(C2CC2)c2c(Cl)c(N3CCC(NCC(O)(Cn4cncn4)c4ccc(Cl)cc4)C3)c(F)cc2c1=O (racemic) | 32 (≈ 53.2 µM) | > 512 | > 512 | 512 (≈ 851 µM) | > 512 | > 512 | > 512 | > 512 | > 512 | > 512 |
| O=C(Cn1cncn1)c1ccc(F)cc1F | 32 (≈ 143 µM) | 256 (≈ 1150 µM) | 512 (≈ 2290 µM) | 512 (≈ 2290 µM) | 512 (≈ 2290 µM) | > 512 | 512 (≈ 2290 µM) | 512 (≈ 2290 µM) | > 512 | 512 (≈ 2290 µM) |
| O=C(Cn1cncn1)c1ccc(F)c(F)c1 | 64 (≈ 287 µM) | 256 (≈ 1150 µM) | > 512 | > 512 | 512 (≈ 2290 µM) | 512 (≈ 2290 µM) | > 512 | 512 (≈ 2290 µM) | > 512 | 512 (≈ 2290 µM) |
| O=C(O)c1cn(C2CC2)c2c(Cl)c(N3CCC(NCC(O)(Cn4cncn4)c4ccc(F)cc4)C3)c(F)cc2c1=O (racemic) | 1 (≈ 1.71 µM) | 0.5 (≈ 0.855 µM) | 2 (≈ 3.42 µM) | 0.5 (≈ 0.855 µM) | 0.5 (≈ 0.855 µM) | 0.5 (≈ 0.855 µM) | 1 (≈ 1.71 µM) | 0.5 (≈ 0.855 µM) | 2 (≈ 3.42 µM) | 1 (≈ 1.71 µM) |
| Fc1ccc(C2(Cn3cncn3)CO2)cc1F (racemic) | 128 (≈ 540 µM) | 64 (≈ 270 µM) | 256 (≈ 1080 µM) | 64 (≈ 270 µM) | 64 (≈ 270 µM) | 8 (≈ 33.7 µM) | 128 (≈ 540 µM) | 8 (≈ 33.7 µM) | 256 (≈ 1080 µM) | 32 (≈ 135 µM) |
| Fc1ccc(C2(Cn3cncn3)CO2)c(F)c1 (racemic) | 32 (≈ 135 µM) | 16 (≈ 67.5 µM) | 256 (≈ 1080 µM) | 32 (≈ 135 µM) | 32 (≈ 135 µM) | 8 (≈ 33.7 µM) | 64 (≈ 270 µM) | 32 (≈ 135 µM) | 128 (≈ 540 µM) | 16 (≈ 67.5 µM) |
| O=C(Cn1cncn1)c1ccc(F)cc1 | > 512 | 512 (≈ 2500 µM) | > 512 | > 512 | > 512 | > 512 | > 512 | > 512 | > 512 | > 512 |
| O=C(O)c1cn(C2CC2)c2c(Cl)c(N3CCC(NCC(O)(Cn4cncn4)c4ccc(Cl)c(Cl)c4)C3)c(F)cc2c1=O (racemic) | 4 (≈ 6.29 µM) | 0.5 (≈ 0.786 µM) | 8 (≈ 12.6 µM) | 0.25 (≈ 0.393 µM) | 0.5 (≈ 0.786 µM) | 0.5 (≈ 0.786 µM) | 2 (≈ 3.15 µM) | 0.5 (≈ 0.786 µM) | 0.25 (≈ 0.393 µM) | 32 (≈ 50.3 µM) |
| NC1CCN(c2c(F)cc3c(=O)c(C(=O)O)cn(C4CC4)c3c2Cl)C1 (stereo not given) [CLINAFLOXACIN] | 0.5 (≈ 1.37 µM) | 0.5 (≈ 1.37 µM) | 0.5 (≈ 1.37 µM) | 0.5 (≈ 1.37 µM) | 1 (≈ 2.73 µM) | > 512 | > 512 | 0.5 (≈ 1.37 µM) | 1 (≈ 2.73 µM) | 0.5 (≈ 1.37 µM) |
| Clc1ccc(C2(Cn3cncn3)CO2)cc1 (racemic) | 32 (≈ 136 µM) | 32 (≈ 136 µM) | 64 (≈ 272 µM) | 16 (≈ 67.9 µM) | 32 (≈ 136 µM) | 32 (≈ 136 µM) | 32 (≈ 136 µM) | 32 (≈ 136 µM) | 256 (≈ 1090 µM) | 16 (≈ 67.9 µM) |
| O=C(O)c1cn(C2CC2)c2c(Cl)c(N3CCC(NCC(O)(Cn4cncn4)c4ccc(Cl)cc4Cl)C3)c(F)cc2c1=O (racemic) | 4 (≈ 6.29 µM) | 2 (≈ 3.15 µM) | 4 (≈ 6.29 µM) | 1 (≈ 1.57 µM) | 0.5 (≈ 0.786 µM) | 0.5 (≈ 0.786 µM) | 4 (≈ 6.29 µM) | 0.5 (≈ 0.786 µM) | 4 (≈ 6.29 µM) | 32 (≈ 50.3 µM) |
